Test results: ChEMBL document CHEMBL1155808, “Antitumor activity of bis-indole derivatives” (J Med Chem, 2008)
pIC50: −log10 of the molar value. The source made the active and inactive calls. The calls are words filed in the database; no cut-off is given here.

Assays:
[1] = Cytotoxicity against human Non-small cell lung carcinoma cells; type: functional; conditions: for CC50: read-out: pLC50 (the source's name) (converted); for TGI: read-out: pTGI (converted)
In short: (§1)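 NCI 60-cell-line human tumour screen, with subpanels for leukemia, melanoma, lung, colon, kidney, ovary, breast, prostate and CNS. Compounds were dissolved in DMSO and tested at five ten-fold dilutions, highest 10^-4 M (10^-3 M for some). Endpoints were GI50, TGI and LC50, reported as negative log molar. Some compounds were assayed once, others two or three times.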

[2] = Cytotoxicity against human colon cancer cells; type: functional; conditions: Cancer cell lines; for CC50: read-out: pLC50 (the source's name) (converted); for TGI: read-out: pTGI (converted); in short: as §1
[3] = Cytotoxicity against human central nervous system cancer cells; type: functional; conditions: Cancer cell lines; for CC50: read-out: pLC50 (the source's name) (converted); for TGI: read-out: pTGI (converted); in short: as §1
[4] = Cytotoxicity against human melanoma cells; type: functional; conditions: Melanoma cell; for CC50: read-out: pLC50 (the source's name) (converted)
[5] = Cytotoxicity against human ovarian cancer cells; type: functional; conditions: Cancer cell lines; for CC50: read-out: pLC50 (the source's name) (converted); for TGI: read-out: pTGI (converted)
[6] = Cytotoxicity against human renal cancer cells; type: functional; conditions: Cancer cell lines; for CC50: read-out: pLC50 (the source's name) (converted); for TGI: read-out: pTGI (converted); in short: as §1
[7] = Cytotoxicity against human prostate cancer cells; type: functional; conditions: Cancer cell lines; for CC50: read-out: pLC50 (the source's name) (converted); for TGI: read-out: pTGI (converted); in short: as §1
[8] = Cytotoxicity against human breast cancer cells; type: functional; conditions: Cancer cell lines; for CC50: read-out: pLC50 (the source's name) (converted); for TGI: read-out: pTGI (converted)
In short: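 MTT cytotoxicity assay in breast cancer cell lines; proliferation expressed as percent growth inhibition relative to vehicle-treated control cells; IC50 reported.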

[9] = Cytotoxicity against human leukemia cells; type: functional; conditions: Leukemia cell; for CC50: read-out: pLC50 (the source's name) (converted); for TGI: read-out: pTGI (converted); in short: as §1
[10] = Inhibition of plasma membrane electron transport pathway in mitochondrial gene-knockout human HL60p'0 cells by WST1 reduction assay
In short: (§2)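 Cells at 10^5 per well in 0.1 ml pretreated 30 min with compound in DMSO (<0.1% final), then WST-1/mPMS added (final 500 µM and 20 µM); WST-1 reduction followed in real time at 450 nm; averages ± S.E.M. of four independent experiments.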

[11] = Inhibition of plasma membrane electron transport pathway in human HL60 cells by WST1 reduction assay; type: cell-based; conditions: HL-60; in short: as §2
[12] = Inhibition of plasma membrane electron transport pathway in human B1647 cells by WST1 reduction assay; type: cell-based; in short: as §2
[13] = Inhibition of plasma membrane electron transport pathway in human HEL cells by WST1 reduction assay; type: cell-based; in short: as §2
[14] = Inhibition of plasma membrane electron transport pathway in human Mo7e cells by WST1 reduction assay; type: cell-based; in short: as §2
B1647 = test: Antiproliferative activity against human B1647 cells after 48 hrs by MTT assay; type: functional, cell-based
HEL = test: Antiproliferative activity against human HEL cells after 48 hrs by MTT assay; type: functional, cell-based
Mo7e = test: Antiproliferative activity against human Mo7e cells after 48 hrs by MTT assay; type: functional, cell-based
Mus musculus [15] = test: Toxicity in ip dosed mouse assessed as maximum tolerated dose after 14 days; type: organism-based; conditions: in vivo, 336 h
In short: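 Mice received a single i.p. injection of 400 mg/kg. If the animal survived 14 days, MTD was 400 mg/kg. If it died, the dose was lowered to 200 mg/kg and then halved repeatedly until a tolerated dose was found, which was taken as the MTD.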

Mus musculus [16] = test: Toxicity in human HL60(TB) cells xenografted mouse assessed as mean net weight loss at 200 mg/kg, ip dosed as Q4Dx3, day 7 schedule measured on day 14; type: organism-based; parameters: dose 200 mg/kg, route intraperitoneal; conditions: in vivo
Mus musculus [17] = test: Toxicity in human HL60(TB) cells xenografted mouse assessed as mean net weight loss at 134 mg/kg, ip dosed as Q4Dx3, day 7 schedule measured on day 14; type: organism-based; parameters: dose 134 mg/kg, route intraperitoneal; conditions: in vivo
Mus musculus [18] = test: Toxicity in human HL60(TB) cells xenografted mouse assessed as mean net weight loss at 90 mg/kg, ip dosed as Q4Dx3, day 7 schedule measured on day 22; type: organism-based; parameters: dose 90 mg/kg, route intraperitoneal; conditions: in vivo
Mus musculus [19] = test: Toxicity in human HL60(TB) cells xenografted mouse assessed as drug induced death at 200 mg/kg, ip dosed as Q4Dx3, day 7 schedule measured on day 14; type: organism-based; parameters: dose 200 mg/kg, route intraperitoneal; conditions: in vivo
Mus musculus [20] = test: Toxicity in human HL60(TB) cells xenografted mouse assessed as drug induced death at 134 mg/kg, ip dosed as Q4Dx3, day 7 schedule measured on day 14; type: organism-based; parameters: dose 134 mg/kg, route intraperitoneal; conditions: in vivo
Mus musculus [21] = test: Toxicity in human HL60(TB) cells xenografted mouse assessed as drug induced death at 90 mg/kg, ip dosed as Q4Dx3, day 7 schedule measured on day 22; type: organism-based; parameters: dose 90 mg/kg, route intraperitoneal; conditions: in vivo
[22] = Antitumor activity against human HL60(TB) cells xenografted in mouse assessed as effect on tumor growth at 200 mg/kg, ip dosed as Q4Dx3, day 7 schedule measured on day 19 relative to control; type: functional, HL-60(TB); conditions: route intraperitoneal
[23] = Antitumor activity against human HL60(TB) cells xenografted in mouse assessed as effect on tumor growth at 134 mg/kg, ip dosed as Q4Dx3, day 7 schedule measured on day 19 relative to control; type: functional, HL-60(TB); conditions: route intraperitoneal
[24] = Antitumor activity against human HL60(TB) cells xenografted in mouse assessed as tumor growth delay at 90 mg/kg, ip dosed as Q4Dx3, day 7 schedule day 7 schedule measured on day 19 relative to control; type: functional, HL-60(TB); conditions: route intraperitoneal
[25] = Antitumor activity against human HL60(TB) cells xenografted in mouse assessed as tumor growth delay at 200 mg/kg, ip dosed as Q4Dx3, day 7 schedule relative to control; type: functional, HL-60(TB); conditions: route intraperitoneal
[26] = Antitumor activity against human HL60(TB) cells xenografted in mouse assessed as tumor growth delay at 134 mg/kg, ip dosed as Q4Dx3, day 7 schedule relative to control; type: functional, HL-60(TB); conditions: route intraperitoneal
[27] = Antitumor activity against human HL60(TB) cells xenografted in mouse assessed as tumor growth delay at 90 mg/kg, ip dosed as Q4Dx3, day 7 schedule relative to control; type: functional, HL-60(TB); conditions: route intraperitoneal
[28] = Antitumor activity against human HL60(TB) cells xenografted in mouse assessed as net log cell kill at 200 mg/kg, ip dosed as Q4Dx3, day 7 schedule relative to control; type: functional, HL-60(TB); conditions: route intraperitoneal
[29] = Antitumor activity against human HL60(TB) cells xenografted in mouse assessed as net log cell kill at 134 mg/kg, ip dosed as Q4Dx3, day 7 schedule relative to control; type: functional, HL-60(TB); conditions: route intraperitoneal
[30] = Antitumor activity against human HL60(TB) cells xenografted in mouse assessed as net log cell kill at 90 mg/kg, ip dosed as Q4Dx3, day 7 schedule relative to control; type: functional, HL-60(TB); conditions: route intraperitoneal
HL-60 = test: Cytotoxicity against human HL60 cells after 48 hrs by MTT assay; type: functional, cell-based; conditions: HL-60, 48 h
[31] = Cytotoxicity against human mitochondrial gene-knockout human HL60p'0 cells after 48 hrs by MTT assay; type: functional, cell-based

Structure (SMILES): COc1ccc2c(c1)/C(=C\c1cccc(/C=C3/C(=O)Nc4ccc(OC)cc43)n1)C(=O)N2
- GI50 [1]: 1700 nM
- CC50 [1]: 43.7 µM
- TGI [1]: 10.7 µM
- GI50 [2]: 794 nM
- CC50 [2]: 30.9 µM
- TGI [2]: 4.68 µM
- GI50 [3]: 1620 nM
- CC50 [3]: 63.1 µM
- TGI [3]: 12.9 µM
- GI50 [4]: 891 nM
- CC50 [4]: 13.5 µM
- GI50 [5]: 1120 nM
- CC50 [5]: 46.8 µM
- TGI [5]: 9.33 µM
- GI50 [6]: 1450 nM
- CC50 [6]: 24 µM
- TGI [6]: 4.27 µM
- GI50 [7]: 1660 nM
- CC50 [7]: 69.2 µM
- TGI [7]: 9.33 µM
- GI50 [8]: 1480 nM
- CC50 [8]: 81.3 µM
- TGI [8]: 14.8 µM
- GI50 [9]: 617 nM
- CC50 [9]: 57.5 µM
- TGI [9]: 3.8 µM
- pIC50 [10]: < 3.93
- pIC50 [11]: < 3.93
- pIC50 [12]: 4.52
- pIC50 [13]: 4.52
- pIC50 [14]: 4.52
- Activity (B1647): Active
- Activity (HEL): Active
- Activity (Mo7e): Active
- MTD (Mus musculus [15]): 400 mg/kg
- Activity (Mus musculus [16]): 10%
- Activity (Mus musculus [17]): 6.4%
- Activity (Mus musculus [18]): 9.1%
- Activity (Mus musculus [19]): Non-toxic
- Activity (Mus musculus [20]): Non-toxic
- Activity (Mus musculus [21]): Non-toxic
- T/C [22]: 90%
- T/C [23]: 6.4%
- T/C [24]: 138%
- Activity [25]: 48%
- Activity [26]: -17%
- Activity [27]: 25%
- LCK [28]: -0.8
- LCK [29]: -1.8
- LCK [30]: -1.1

Structure (SMILES): O=C1Nc2ccc(O)cc2/C1=C\c1cccc(/C=C2/C(=O)Nc3ccc(O)cc32)n1
- GI50 [1]: 33900 nM
- GI50 [2]: 38900 nM
- GI50 [3]: 40700 nM
- GI50 [4]: 83200 nM
- GI50 [5]: 83200 nM
- GI50 [6]: 34700 nM
- CC50 [6]: 95.5 µM
- TGI [6]: 69.2 µM
- GI50 [7]: 20000 nM
- GI50 [8]: 40700 nM
- TGI [8]: 85.1 µM
- GI50 [9]: 17400 nM
- CC50 [9]: 93.3 µM
- TGI [9]: 55 µM
- pIC50 [10]: < 3.93
- pIC50 [11]: < 3.93
- pIC50 [12]: 4.40
- pIC50 [13]: 4.40
- pIC50 [14]: 4.40
- Activity (B1647): Active
- Activity (HEL): Active
- Activity (Mo7e): Active

Structure (SMILES): O=C1Nc2ccc(Cl)cc2/C1=C\c1cccc(/C=C2/C(=O)Nc3ccc(Cl)cc32)n1
- GI50 [1]: 1740 nM
- CC50 [1]: 20 µM
- TGI [1]: 4.37 µM
- GI50 [2]: 933 nM
- CC50 [2]: 15.1 µM
- TGI [2]: 2.57 µM
- GI50 [3]: 891 nM
- CC50 [3]: 14.8 µM
- TGI [3]: 2.75 µM
- GI50 [4]: 692 nM
- CC50 [4]: 7.94 µM
- TGI ([4]; read-out: pTGI (converted)): 1910 nM
- GI50 [5]: 1260 nM
- CC50 [5]: 17.8 µM
- TGI [5]: 4.17 µM
- GI50 [6]: 1260 nM
- CC50 [6]: 7.59 µM
- TGI [6]: 2.95 µM
- GI50 [7]: 1510 nM
- CC50 [7]: 24.5 µM
- TGI [7]: 6.61 µM
- GI50 [8]: 1120 nM
- CC50 [8]: 22.9 µM
- TGI [8]: 4.17 µM
- GI50 [9]: 661 nM
- CC50 [9]: 47.9 µM
- TGI [9]: 4.9 µM
- pIC50 [10]: < 3.93
- pIC50 [11]: < 3.93
- pIC50 (HL-60): 5.52
- pIC50 [31]: 5.52
- Activity (B1647): Active
- Activity (HEL): Active
- Activity (Mo7e): Active
